Measured values collected from several papers.
Lines come from different studies, so protocols differ.
MMP7: Matrilysin (MMP7, Homo sapiens, UniProt P09237)

| Compound | target | test | setting | endpoint | result |
| --- | --- | --- | --- | --- | --- |
| C#Cc1n[nH]c2c(-c3cn([C@@H](C)c4ccccn4)c(=O)[nH]c3=O)cc(F)cc12 | Tyrosine-protein kinase receptor UFO (AXL, Homo sapiens, UniProt P30530) | enzyme activity, inhibitor | 0.1 µM | inhibition | 13.4% |
| O=c1ccc2ccc3occc3c2o1 | Aldehyde dehydrogenase 1A1 (ALDH1A1, Homo sapiens, UniProt P00352) | enzyme activity, inhibitor, absorbance | 10 µM | activity vs control | 61% |
| Cc1nn(C)cc1-c1nc2c(N3CCN(Cc4ccc(Cl)cc4)CC3)c(Cl)cnc2[nH]1 | Serine/threonine-protein kinase 32A (STK32A, Homo sapiens, UniProt Q8WU08) | binding, competition with immobilised ligand | 1 µM | remaining binding | 100% |
| N=C(N)c1ccc2cc(OC(=O)c3ccc(N=C(N)N)cc3)ccc2c1 | MMP7 | enzyme activity, inhibitor | 10 µM | inhibition | 5% |
| Cc1cc(=O)oc2cc(NC(=O)[C@H](CCCNC(=N)N)NC(=O)[C@H](CCCNC(=N)N)NC(=O)[C@@H](NC(=O)[C@H](CCCNC(=N)N)NC(=O)OC(C)(C)C)C(C)C)ccc12 | Furin (FURIN, Homo sapiens, UniProt P09958) | enzyme activity, substrate, fluorescence | – | Km | 44.6 µM |
| Nc1ncc(-c2nc(N3CCOCC3)nc(N3CCOCC3)n2)c(C(F)F)n1 | Serine/threonine-protein kinase 17B (STK17B, Homo sapiens, UniProt O94768) | binding, competition with immobilised ligand | 10 µM | remaining binding | 85% |
| CCOC(=O)c1ccc(OC(=O)CCCCCNC(=N)N)cc1 | MMP7 | enzyme activity, inhibitor | 10 µM | inhibition | 3% |
| COc1ncccc1-c1cnn2ccc(N3CCN(C(=O)OC(C)C)CC3)nc12 | Phosphatidylinositol 4-phosphate 5-kinase type-1 gamma (PIP5K1C, Homo sapiens, UniProt O60331) | binding, competition with immobilised ligand | 1 µM | remaining binding | 53% |
